ChEMBL document CHEMBL1130090, “Antitumor agents. 174. 2',3',4',5,6,7-Substituted 2-phenyl-1,8-naphthyridin-4-ones: their synthesis, cytotoxicity, and inhibition of tubulin polymerization” (J Med Chem, 1997)

What was measured:
Assay type in all cases: functional
HCT-116 = assay: Concentration which reduced cell growth to 50 % of level against HCT116 colon cancer cell line; conditions: Homo sapiens
U-251 = assay: Concentration which reduced cell growth to 50 % of U251 cancer line; conditions: Homo sapiens
786-0 = assay: Concentration which reduced cell growth to 50 % of level against 786-0 renal cancer line; conditions: Homo sapiens
Tumor Cell line = assay: Cytotoxic effect in human tumor cell lines, tested by the National Cancer Institute; conditions: read-out: Average LogGI50 (converted)
OVCAR-3 = assay: Concentration which reduced cell growth to 50 % of level against OVCAR-3 ovarian cancer line; conditions: Homo sapiens
NCI-H460 = assay: Concentration which reduced cell growth to 50 % of level against NCI-H460 non -small-cell lung cancer cell line; conditions: Homo sapiens
Tubulin beta chain = Tubulin beta chain (Bos taurus, UniProt Q6B856); assay: Inhibition of bovine tubulin polymerization
Tubulin beta chain, sequence (Q6B856 whole entry): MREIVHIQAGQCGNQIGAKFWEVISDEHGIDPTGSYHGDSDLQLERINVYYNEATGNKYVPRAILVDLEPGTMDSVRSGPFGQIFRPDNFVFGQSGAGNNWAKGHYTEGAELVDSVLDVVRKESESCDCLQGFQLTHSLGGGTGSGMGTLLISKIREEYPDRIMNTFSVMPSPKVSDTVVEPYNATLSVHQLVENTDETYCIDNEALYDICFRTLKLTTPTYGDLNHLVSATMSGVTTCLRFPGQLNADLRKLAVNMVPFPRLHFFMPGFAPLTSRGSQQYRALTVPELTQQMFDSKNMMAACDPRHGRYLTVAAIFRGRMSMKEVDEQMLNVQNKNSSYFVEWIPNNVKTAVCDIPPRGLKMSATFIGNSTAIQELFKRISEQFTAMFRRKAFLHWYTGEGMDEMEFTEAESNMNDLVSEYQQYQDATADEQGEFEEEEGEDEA

PC-3 = assay: Concentration which reduced cell growth to 50 % of level against PC-3 prostate cancer line; conditions: Homo sapiens
MDA-MB-435 = assay: Concentration which reduced cell growth to 50 % of level against MDA-MB-435 breast cancer line; conditions: Homo sapiens
MDA-N = assay: Concentration which reduced cell growth to 50 % of level against MDA-N breast cancer line; conditions: Homo sapiens
SF-295 = assay: Concentration which reduced cell growth to 50 % of level against SF-295 CNS cancer line; conditions: Homo sapiens
HL-60 = assay: Concentration which reduced cell growth to 50 % of level against HL-60 (TB) leukemia cell line; conditions: Homo sapiens
SK-MEL-5 = assay: Concentration which reduced cell growth to 50 % of level against SK-MEL-5 melanoma cell line; conditions: Homo sapiens
[1] = biological target: Tubulin alpha chain (Sus scrofa) (UniProt P02550); assay: Inhibition of colchicine binding and evaluated only when polymerization IC50 <=1 uM
Tubulin alpha chain (Sus scrofa), sequence (P02550 whole entry, looked up): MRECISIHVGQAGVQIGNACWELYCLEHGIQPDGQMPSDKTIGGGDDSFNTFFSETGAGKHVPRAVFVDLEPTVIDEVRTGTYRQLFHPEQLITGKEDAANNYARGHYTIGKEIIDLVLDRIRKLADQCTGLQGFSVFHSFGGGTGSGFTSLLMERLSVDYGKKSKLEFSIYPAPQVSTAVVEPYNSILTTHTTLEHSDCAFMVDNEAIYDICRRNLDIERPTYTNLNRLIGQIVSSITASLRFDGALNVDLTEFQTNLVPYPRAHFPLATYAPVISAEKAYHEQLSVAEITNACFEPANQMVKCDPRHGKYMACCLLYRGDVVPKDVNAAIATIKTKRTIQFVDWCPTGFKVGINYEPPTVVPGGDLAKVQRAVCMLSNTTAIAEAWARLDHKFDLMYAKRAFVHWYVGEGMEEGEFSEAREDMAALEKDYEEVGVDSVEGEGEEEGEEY
Summary of the method: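 Electrophoretically homogeneous bovine brain tubulin (1.0 µM) incubated 20 min at 37 °C with 5.0 µM [3H]colchicine and 5.0 µM inhibitor in 1.0 M monosodium glutamate (pH 6.6), 1 mM MgCl2, 0.1 mM GTP, 5% (v/v) DMSO. Mixtures filtered through two stacked DEAE-cellulose filters and washed with water. Bound radioactivity counted by liquid scintillation.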

SMILES | GI50 (HCT-116) | GI50 (U-251) | GI50 (786-0) | GI50 (Tumor Cell line) | GI50 (OVCAR-3) | GI50 (NCI-H460) | IC50 (Tubulin beta chain) | GI50 (PC-3) | GI50 (MDA-MB-435) | GI50 (MDA-N) | GI50 (SF-295) | GI50 (HL-60) | GI50 (SK-MEL-5) | inhibition [1]
COc1ccccc1-c1cc(O)c2cccnc2n1 | 27.5 µM | 67.6 µM | 36.3 µM | 40.7 µM | 47.9 µM | 38.9 µM | > 40 µM | 29.5 µM | 39.8 µM | 20 µM | 23.4 µM | 38.9 µM | 31.6 µM | 
COc1cccc(-c2cc(O)c3cc(Br)cnc3n2)c1 |  |  |  |  |  |  | 1.5 µM |  |  |  |  |  |  | 
Cc1cc(C)c2c(O)cc(-c3ccc(F)cc3)nc2n1 | 50.1 µM | 95.5 µM | 79.4 µM | 40.7 µM | 43.7 µM | 51.3 µM | > 40 µM | 30.2 µM | 18.6 µM | 25.1 µM | 50.1 µM | 15.5 µM | 26.3 µM | 
Cc1cnc2nc(-c3ccc(Cl)cc3)cc(O)c2c1 | 2.82 µM | 3.02 µM | 6.31 µM | 3.72 µM | 2.24 µM | 3.89 µM | 2 µM | 1.15 µM | 0.603 µM | 0.562 µM | 2.4 µM | 2.24 µM | 2.19 µM | 
COc1cccc(-c2cc(O)c3ccccc3n2)c1 |  | 9.55 µM | 5.13 µM | 6.17 µM |  | 3.98 µM |  |  |  |  |  | 2.09 µM |  | 
Cc1ccc(-c2cc(O)c3c(C)ccnc3n2)cc1 |  |  |  |  |  |  | 2.9 µM |  |  |  |  |  |  | 
COc1ccccc1-c1cc(O)c2ccc(C)nc2n1 | 38 µM | > 100 µM | > 100 µM | 79.4 µM | > 100 µM | 97.7 µM | > 40 µM | > 100 µM | 21.9 µM | 20 µM | > 100 µM | 74.1 µM | 51.3 µM | 
Oc1cc(-c2ccc(Cl)cc2)nc2ncccc12 | 32.4 µM | 39.8 µM | 33.9 µM | 38.9 µM | 23.4 µM | 38 µM | 22 µM | 47.9 µM | 5.89 µM | 8.32 µM | 40.7 µM | 16.6 µM | 28.8 µM | 
Cc1ccc(-c2cc(O)c3ccc(C)nc3n2)cc1 |  |  |  |  |  |  | 4.9 µM |  |  |  |  |  |  | 
COc1ccccc1-c1cc(O)c2cc(C)cnc2n1 | 42.7 µM | 27.5 µM | 41.7 µM | 31.6 µM | 19.5 µM | 32.4 µM | 18 µM | 26.9 µM | 3.02 µM | 4.47 µM | 30.9 µM | 9.55 µM | 20.4 µM | 
Oc1cc(-c2ccc(F)cc2)nc2ncccc12 | 42.7 µM | 47.9 µM | 44.7 µM | 45.7 µM | 45.7 µM | 34.7 µM | > 40 µM | 45.7 µM | 12 µM | 14.1 µM | 50.1 µM | 12.9 µM | 30.2 µM | 
COc1ccc(-c2cc(O)c3cccnc3n2)cc1 | 17.8 µM | 53.7 µM | 56.2 µM | 38 µM | 30.2 µM | 26.3 µM | > 40 µM | 31.6 µM | 20 µM | 20.9 µM | 64.6 µM | 12.9 µM | 34.7 µM | 
COc1cccc(-c2cc(=O)c3ccc(C)nc3[nH]2)c1 | 0.0468 µM | 0.0537 µM | 0.0537 µM | 0.0575 µM | 0.0224 µM | 0.0437 µM |  | 0.0331 µM | < 0.01 µM | 0.011 µM | 0.0302 µM | 0.0182 µM | 0.0339 µM | 29%
COc1cccc(-c2cc(O)c3cccnc3n2)c1 | 0.0363 µM | 0.055 µM | 0.0617 µM | 0.135 µM | 0.055 µM | 0.0912 µM | 0.96 µM | 0.0933 µM | < 0.01 µM | < 0.01 µM | 0.0525 µM | 0.0162 µM | 0.0537 µM | 27%
COc1cccc(-c2cc(O)c3c(C)ccnc3n2)c1 | 0.0447 µM | 0.0589 µM | 0.0513 µM | 0.0589 µM | 0.0257 µM | 0.0479 µM | 0.62 µM | 0.0263 µM | < 0.01 µM | < 0.01 µM | 0.0288 µM | 0.0129 µM | 0.0224 µM | 28%
COc1cc([C@@H]2c3cc4c(cc3[C@H](O)[C@H]3COC(=O)[C@H]23)OCO4)cc(OC)c1OC [PODOFILOX] |  |  |  | 0.0288 µM |  |  |  |  |  |  |  |  |  | 76%

SMILES | GI50 (HCT-116) | GI50 (U-251) | GI50 (786-0) | GI50 (Tumor Cell line) | GI50 (OVCAR-3) | GI50 (NCI-H460) | IC50 (Tubulin beta chain) | GI50 (PC-3) | GI50 (MDA-MB-435) | GI50 (MDA-N) | GI50 (SF-295) | GI50 (HL-60) | GI50 (SK-MEL-5) | inhibition [1]
Cc1ccc2c(O)cc(-c3ccc(F)cc3)nc2n1 | 33.9 µM | 37.2 µM | 41.7 µM | 32.4 µM | 32.4 µM | 33.9 µM | > 40 µM | 20.9 µM | 5.89 µM | 11.7 µM | 37.2 µM | 14.8 µM | 31.6 µM | 
COc1ccccc1-c1cc(O)c2c(C)cc(C)nc2n1 | 74.1 µM | > 100 µM | > 100 µM | 57.5 µM | 64.6 µM | 70.8 µM | > 40 µM | 47.9 µM | 32.4 µM | 33.1 µM | 53.7 µM | 30.2 µM | 33.9 µM | 
COc1cc2c(c(OC)c1OC)-c1ccc(OC)c(=O)cc1[C@@H](NC(C)=O)CC2 [COLCHICINE] |  |  |  | 0.0575 µM |  |  |  |  |  |  |  |  |  | 
COc1ccc(-c2cc(O)c3c(C)ccnc3n2)cc1 | 6.46 µM | 6.31 µM | 25.1 µM | 12.9 µM | 13.8 µM | 6.17 µM | 8.8 µM | 18.2 µM | 2.4 µM | 2.09 µM | 19.5 µM | 4.37 µM | 3.89 µM | 
Cc1ccc(-c2cc(O)c3c(C)cc(C)nc3n2)cc1 |  |  |  |  |  |  | 9.8 µM |  |  |  |  |  |  | 
COc1ccc(/C=C\c2cc(OC)c(OC)c(OC)c2)cc1O [COMBRETASTATIN A4] |  |  |  | 0.00661 µM |  |  |  |  |  |  |  |  |  | 
Cc1cnc2nc(-c3ccc(F)cc3)cc(O)c2c1 | 24 µM | 25.1 µM | 32.4 µM | 26.3 µM | 22.4 µM | 33.9 µM | 20 µM | 25.7 µM | 2.63 µM | 3.02 µM | 29.5 µM | 2.4 µM | 21.9 µM | 
Cc1ccnc2nc(-c3ccc(Cl)cc3)cc(O)c12 | 3.72 µM | 4.57 µM | 3.98 µM | 5.13 µM | 3.16 µM | 3.72 µM | 4.8 µM | 2.88 µM | 0.759 µM | 1.32 µM | 5.37 µM | 1.78 µM | 3.47 µM | 
COc1cccc(-c2cc(O)c3cc(C)cnc3n2)c1 | 0.0224 µM | 0.0447 µM | 0.0372 µM | 0.0955 µM | 0.0417 µM | 0.0437 µM | 0.8 µM | 0.0427 µM | < 0.01 µM | < 0.01 µM | 0.0372 µM | 0.0191 µM | 0.0257 µM | 31%
COc1ccc(-c2cc(O)c3ccc(C)nc3n2)cc1 | > 100 µM | > 100 µM | > 100 µM | 91.2 µM | > 100 µM | > 100 µM | > 40 µM | > 100 µM | 42.7 µM | 55 µM | 89.1 µM | > 100 µM | 47.9 µM | 
Oc1cc(-c2ccc(F)cc2)nc2ncc(Cl)cc12 | 17 µM | 29.5 µM | 32.4 µM | 21.9 µM | 17.4 µM | 30.2 µM | 16 µM | 21.9 µM | 2.57 µM | 2.95 µM | 21.4 µM | 3.89 µM | 6.61 µM | 
COc1cccc(-c2cc(O)c3ccc(C)nc3n2)c1 |  |  |  |  |  |  | 0.75 µM |  |  |  |  |  |  | 
Cc1ccc2c(O)cc(-c3ccc(Cl)cc3)nc2n1 | 3.31 µM | 4.79 µM | 6.31 µM | 4.9 µM | 2.57 µM | 4.47 µM | 11 µM | 1.66 µM | 0.912 µM | 1 µM | 4.57 µM | 2.95 µM | 4.37 µM | 
Cc1ccc(-c2cc(O)c3cc(C)cnc3n2)cc1 |  |  |  |  |  |  | 2.4 µM |  |  |  |  |  |  | 
COc1cccc(-c2cc(O)c3cc(Cl)cnc3n2)c1 | 0.12 µM | 0.2 µM | 0.427 µM | 0.0977 µM | 0.49 µM | 0.0631 µM | 0.73 µM | 0.138 µM | 0.0324 µM | 0.0316 µM | 0.0603 µM | 0.0269 µM | 0.126 µM | 35%
